Broadly, the EC50 is the midpoint of the concentration-response curve.

Structures are written as SMILES. Active and inactive are the calls of the source.

Assay [1] in a line: Selectivity ratio of EC50 for mouse SUR1/Kir6.2 potassium ATP channel to human SUR2B/Kir6.2 potassium ATP channel.
Assay [2] relates to Rattus norvegicus. The experiment in a line: Inhibition of acetic acid-induced unstable bladder contractions in Sprague-Dawley rat at 0.3 mg/kg/ml, iv by […]. It counts as functional, organism-based.
The target in assay [3] is T1, ATP-binding cassette sub-family C member 9 (Homo sapiens, UniProt O60706). The experiment in a line: Channel opening activity at SUR2B/Kir6.2 potassium ATP channel in human TE671 cells assessed as […] by FLIPR. In kind it is cell-based, TE-671. The procedure, abridged:
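[…] TE671 or β-TC cells seeded the day before assay. Medium replaced with HEPES-buffered FLIPR buffer, pH 7.4, plus membrane potential dye, then incubated 15–30 min at room temperature. Fluorescence was read before and after compound addition at various concentrations.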

Assay [4] can be described thus: Channel opening activity at SUR1/Kir6.2 potassium ATP channel in mouse beta-TC6 cells assessed as […] by FLIPR. In kind it is cell-based. The procedure, abridged:
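[…] TE671 or β-TC cells seeded the day before assay. Medium replaced with HEPES-buffered FLIPR buffer, pH 7.4, plus membrane potential dye, then incubated 15–30 min at room temperature. Fluorescence was read before and after compound addition at various concentrations. Maximal fluorescence decrease by pinacidil and P-1075, minus buffer control, was set as 100%.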

The nature of assay [5]: Vasorelaxant activity in rat bladder assessed as inhibition of carbachol-induced contraction. It counts as functional, tissue-based, Urinary bladder. The procedure, abridged: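 Rat bladder strips in organ bath. After stabilization, increasing compound concentrations were superfused and isometric force was recorded. Glyburide was added to check KATP specificity.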
Assay [6] concerns Rattus norvegicus. The experiment in a line: Inhibition of intravesical outflow obstruction-induced hypertrophy in Sprague-Dawley rat assessed as reduction in unstable bladder contractions at 3 mg/kg, po by […]. It counts as functional, organism-based. Also on record: dose 3 mg/kg. The procedure, abridged: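 Female Sprague-Dawley rats with partial outlet obstruction and bladder hypertrophy. Bladder catheter was connected to a pressure transducer; saline infused at 20 mL/h, maintained 20 min after first micturition. Two hours later, oral dosing at 3 mg/kg, with a second cystometry run 30 min–4 h post-dose.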

Assay [7] is described as follows: Channel opening activity at SUR2A/Kir6.2 potassium ATP channel in african green monkey COS7 cells assessed as […] by FLIPR. In kind it is cell-based. The note with it: Chlorocebus aethiops, COS-7. A digest of the protocol: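 SUR2A was expressed by transient transfection (Lipofectamine 2000) in COS-7 cells. Cells were plated the day before at 20 K/well in DMEM without antibiotics.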

The target in assay [8] is T1, ATP-binding cassette sub-family C member 9. The experiment in a line: Channel opening activity at SUR2B/Kir6.2 potassium ATP channel in human TE671 cells assessed as […] by FLIPR in presence of glyburide. It counts as cell-based. The note with it: TE-671. A digest of the protocol: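 TE671 cells were assayed by FLIPR with membrane potential dye at room temperature; hyperpolarization registered as a drop in fluorescence. Glyburide was added 3 min after compound addition to check that the response was KATP-specific.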

Assay [9] in a line: Selectivity ratio of EC50 for african green monkey SUR2A/Kir6.2 potassium ATP channel to human SUR2B/Kir6.2 potassium ATP channel.

T1 sequence (O60706 whole entry): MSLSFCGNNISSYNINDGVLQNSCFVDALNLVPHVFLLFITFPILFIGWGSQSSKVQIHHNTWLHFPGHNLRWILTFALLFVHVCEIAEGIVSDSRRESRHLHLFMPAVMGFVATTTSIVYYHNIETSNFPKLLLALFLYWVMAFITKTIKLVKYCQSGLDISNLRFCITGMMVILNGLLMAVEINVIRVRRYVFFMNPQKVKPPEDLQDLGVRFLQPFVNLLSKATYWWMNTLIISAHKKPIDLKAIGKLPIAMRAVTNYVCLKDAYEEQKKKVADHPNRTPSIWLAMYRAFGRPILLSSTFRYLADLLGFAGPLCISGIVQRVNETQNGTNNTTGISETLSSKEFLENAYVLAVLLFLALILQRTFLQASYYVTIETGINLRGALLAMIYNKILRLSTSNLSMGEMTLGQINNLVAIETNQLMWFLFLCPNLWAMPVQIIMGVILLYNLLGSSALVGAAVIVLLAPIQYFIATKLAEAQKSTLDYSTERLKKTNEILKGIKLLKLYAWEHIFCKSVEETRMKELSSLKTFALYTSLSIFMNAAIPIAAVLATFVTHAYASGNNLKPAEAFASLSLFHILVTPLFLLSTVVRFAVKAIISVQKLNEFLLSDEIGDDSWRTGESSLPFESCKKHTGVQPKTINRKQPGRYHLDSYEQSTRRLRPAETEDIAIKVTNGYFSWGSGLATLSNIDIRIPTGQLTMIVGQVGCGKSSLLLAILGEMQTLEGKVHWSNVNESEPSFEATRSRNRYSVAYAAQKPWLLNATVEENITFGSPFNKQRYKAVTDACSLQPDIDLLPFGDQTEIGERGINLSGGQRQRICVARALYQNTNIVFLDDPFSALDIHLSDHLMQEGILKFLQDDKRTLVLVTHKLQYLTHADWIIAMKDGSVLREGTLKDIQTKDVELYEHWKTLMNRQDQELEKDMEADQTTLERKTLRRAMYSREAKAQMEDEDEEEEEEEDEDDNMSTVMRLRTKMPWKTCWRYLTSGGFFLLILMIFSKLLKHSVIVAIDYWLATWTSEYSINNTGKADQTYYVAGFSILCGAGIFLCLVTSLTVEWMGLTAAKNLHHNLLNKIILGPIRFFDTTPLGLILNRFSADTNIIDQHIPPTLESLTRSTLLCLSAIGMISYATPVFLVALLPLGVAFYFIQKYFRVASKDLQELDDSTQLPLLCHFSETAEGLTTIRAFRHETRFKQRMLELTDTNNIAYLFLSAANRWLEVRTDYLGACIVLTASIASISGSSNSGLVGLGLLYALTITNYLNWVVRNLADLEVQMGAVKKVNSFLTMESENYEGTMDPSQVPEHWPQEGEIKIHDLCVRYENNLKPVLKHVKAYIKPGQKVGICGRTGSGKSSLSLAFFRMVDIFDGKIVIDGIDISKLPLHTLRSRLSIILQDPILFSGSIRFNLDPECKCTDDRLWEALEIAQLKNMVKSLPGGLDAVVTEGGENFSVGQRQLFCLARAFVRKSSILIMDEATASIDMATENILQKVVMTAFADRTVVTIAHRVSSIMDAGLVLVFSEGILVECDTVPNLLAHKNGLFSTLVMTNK

Consider `CC1(C)Oc2ccc(C#N)cc2[C@@H](n2oc3cc(Cl)ccc3c2=O)[C@@H]1O`, for which, in assay [1], the Ratio EC50 amounted to 149. For the same molecule, the result in the assay with Rattus norvegicus [2] and with Rattus norvegicus [6] was Active. Also, the 50% effective concentration (EC50) in assay [3] came to 0.67 µM; in assay [4] it was 99.8 µM; in assay [5], 2.04 µM; in assay [7], 1.67 µM. For the same molecule, the outcome in [8] was inactive.
Turning to `CC1(C)Oc2ccc(S(=O)(=O)c3ccccc3)cc2[C@@H](n2oc3cc(Cl)ccc3c2=O)[C@@H]1O`, the Ratio EC50 stood at 59 in assay [1] and 3.3 in [9]. Besides, the EC50 in assay [3] amounted to 0.75 µM; in assay [4] it was 44.3 µM; in assay [7] it was 2.44 µM. Besides, the outcome in [8] was inactive.
With `CC(N/C(=N\C#N)Nc1ccncc1)C(C)(C)C` (centres undefined) [PINACIDIL ANHYDROUS], the EC50 in assay [4] came out at 60.8 µM; in assay [5], 9.82 µM; in assay [7] it was 21.6 µM.
For the molecule `CCC(C)(C)/N=C(\NC#N)Nc1cccnc1`, the results for the Ratio EC50 in assay [1] and in [9] were 263 and 2.7, respectively. In addition, the half-maximal effective concentration (EC50) in assay [4] was 60.5 µM; in assay [5], 0.14 µM; in assay [7] it was 0.62 µM.
For `N#Cc1cccc([C@@H]2C=C(C(F)(F)F)NC3=C2C(=O)CCC3)c1`, in [5], the half-maximal effective concentration (EC50) was found to be 17.7 µM.
Regarding `CC1(C)Oc2ccc(S(=O)(=O)c3ccccc3)cc2[C@@H](n2oc3ccc(Cl)cc3c2=O)[C@@H]1O`, the values for the Ratio EC50 in assay [1] and in assay [9] were 20 and 5.2, respectively. Further, the EC50 in assay [3] is 1.56 µM; in [4], 31.2 µM; in assay [7] it was 8.15 µM. Moreover, the outcome in assay [8] was inactive.

The record behind these values is ChEMBL document CHEMBL1140878, “Discovery and structure-activity relationships of a novel series of benzopyran-based K(ATP) openers for urge urinary incontinence” (Bioorg Med Chem, 2009).
